Results published in ChEMBL document CHEMBL1151986, “Antineoplastic agents. 570. Isolation and structure elucidation of bacillistatins 1 and 2 from a marine Bacillus silvestris” (2009).
≈ marks a conversion by molar mass, not a printed value. Calls of active or inactive are those of the source. The rule behind the calls is not given here.

Key:
[1] = system: KM-20L2; experiment: Cytotoxicity against human KM20L2 cells after 48 hrs by sulforhodamine B assay; assay type: functional; conditions: KM-20L2, 48 h
Procedure, shortened: (§1)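 Cells were grown in RPMI-1640 with 5% fetal bovine serum in 96-well plates for 24 h, then exposed to serial dilutions in DMSO vehicle for 48 h. Plates were fixed with trichloroacetic acid, stained with sulforhodamine B and read for optical density. GI50 is the concentration giving a 50% reduction in net protein increase.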

[2] = system: Streptococcus pyogenes; experiment: Antibacterial activity against Streptococcus pyogenes clinical isolate by broth microdilution assay; assay type: functional
[3] = system: Streptococcus pneumoniae; experiment: Antibacterial activity against Streptococcus pneumoniae ATCC 6303 by broth microdilution assay; assay type: functional
[4] = system: Staphylococcus aureus; experiment: Antibacterial activity against Staphylococcus aureus ATCC 29213 at 64 ug/mL by broth microdilution assay; assay type: functional, organism-based
[5] = system: NCI-H460; experiment: Cytotoxicity against human NCI-H460 cells after 48 hrs by sulforhodamine B assay; assay type: functional; conditions: NCI-H460, 48 h; procedure, shortened: as §1
[6] = system: Candida albicans; experiment: Antifungal activity against Candida albicans ATCC 90028 at 64 ug/mL by broth microdilution assay; assay type: functional, organism-based
[7] = system: BXPC-3; experiment: Cytotoxicity against human BxPC3 cells after 48 hrs by sulforhodamine B assay; assay type: functional; conditions: BXPC-3, 48 h; procedure, shortened: as §1
[8] = system: Enterococcus faecalis; experiment: Antibacterial activity against Enterococcus faecalis ATCC 29212 at 64 ug/mL by broth microdilution assay; assay type: functional, organism-based
[9] = system: SF-268; experiment: Cytotoxicity against human SF268 cells after 48 hrs by sulforhodamine B assay; assay type: functional; conditions: SF-268, 48 h; procedure, shortened: as §1
[10] = system: P388; experiment: Cytotoxicity against mouse P388 cells after 48 hrs by coulter counter method; assay type: functional; conditions: P388, 48 h, read-out: ED50 (the source's name)
Procedure, shortened: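 Murine lymphocytic leukemia P388 cells were preincubated for 24 h in Fisher medium with 10% horse serum, then incubated 48 h with serial dilutions in DMSO vehicle. Cells were counted on a Coulter particle counter, and ED50 was taken as the concentration giving 50% growth inhibition.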

[11] = system: Streptococcus pyogenes; experiment: Antibacterial activity against Streptococcus pyogenes clinical isolate by broth microdilution assay in presence of 25% heat inactivated human serum; assay type: functional
[12] = system: Streptococcus pneumoniae; experiment: Antibacterial activity against penicillin-resistant Streptococcus pneumoniae clinical isolate by broth microdilution assay; assay type: functional
[13] = system: Streptococcus pneumoniae; experiment: Antibacterial activity against Streptococcus pneumoniae by broth microdilution assay in presence of 25% heat inactivated human serum; assay type: functional
[14] = system: Cryptococcus neoformans; experiment: Antifungal activity against Cryptococcus neoformans ATCC 90112 at 64 ug/mL by broth microdilution assay; assay type: functional, organism-based
[15] = system: Enterobacter cloacae; experiment: Antibacterial activity against Enterobacter cloacae ATCC 13047 at 64 ug/mL by broth microdilution assay; assay type: functional, organism-based
[16] = system: DU-145; experiment: Cytotoxicity against human DU145 cells after 48 hrs by sulforhodamine B assay; assay type: functional; conditions: DU-145, 48 h; procedure, shortened: as §1
[17] = system: MCF7; experiment: Cytotoxicity against human MCF7 cells after 48 hrs by sulforhodamine B assay; assay type: functional; conditions: MCF7, 48 h; procedure, shortened: as §1
[18] = system: Streptococcus pneumoniae; experiment: Antibacterial activity against multidrug-resistant Streptococcus pneumoniae ATCC 700673 by broth microdilution assay; assay type: functional
[19] = system: Micrococcus luteus; experiment: Antibacterial activity against Micrococcus luteus Presque Isle 456 at 64 ug/mL by broth microdilution assay; assay type: functional, organism-based
[20] = system: Escherichia coli; experiment: Antibacterial activity against Escherichia coli ATCC 25922 at 64 ug/mL by broth microdilution assay; assay type: functional, organism-based
[21] = system: Stenotrophomonas maltophilia; experiment: Antibacterial activity against Stenotrophomonas maltophilia ATCC 13637 at 64 ug/mL by broth microdilution assay; assay type: functional, organism-based
[22] = system: Neisseria gonorrhoeae; experiment: Antibacterial activity against Neisseria gonorrhoeae ATCC 49226 at 64 ug/mL by broth microdilution assay; assay type: functional, organism-based

Structure (SMILES)	GI50 [1]	MBC [2]	MIC [2]	MBC [3]	MIC [3]	Activity [4]	GI50 [5]	Activity [6]	GI50 [7]	Activity [8]	GI50 [9]	EC50 [10]	MIC [11]	MBC [12]	MIC [12]	MIC [13]	Activity [14]	Activity [15]	GI50 [16]	GI50 [17]	also measured
CC[C@H](C)[C@H]1OC(=O)[C@H](C(C)C)NC(=O)[C@H](C)OC(=O)[C@@H](C(C)C)NC(=O)[C@@H]([C@@H](C)CC)OC(=O)[C@H](C(C)C)NC(=O)[C@H](C)OC(=O)[C@@H](C(C)C)NC(=O)[C@@H](CC(C)C)OC(=O)[C@H](C(C)C)NC(=O)[C@H](C)OC(=O)[C@@H](C(C)C)NC1=O	0.26 ng/mL (≈ 0.225 nM)	> 16 µg/mL	2 µg/mL (≈ 1730 nM)	2 µg/mL (≈ 1730 nM)	1 µg/mL (≈ 867 nM)	inactive	0.45 ng/mL (≈ 0.39 nM)	inactive	0.34 ng/mL (≈ 0.295 nM)	inactive	1.8 ng/mL (≈ 1.56 nM)	0.013 µg/mL (≈ 11.3 nM)	> 64 µg/mL	1 µg/mL (≈ 867 nM)	1 µg/mL (≈ 867 nM)	> 64 µg/mL	inactive	inactive	0.86 ng/mL (≈ 0.746 nM)	0.31 ng/mL (≈ 0.269 nM)	MBC [18]: < 0.5 µg/mL; MIC [18]: < 0.5 µg/mL; Activity [19]: inactive; Activity [20]: inactive; Activity [21]: inactive; Activity [22]: inactive
CC[C@H](C)[C@H]1OC(=O)[C@H](C(C)C)NC(=O)[C@H](C)OC(=O)[C@@H](C(C)C)NC(=O)[C@@H]([C@@H](C)CC)OC(=O)[C@H](C(C)C)NC(=O)[C@H](C)OC(=O)[C@@H](C(C)C)NC(=O)[C@@H]([C@@H](C)CC)OC(=O)[C@H](C(C)C)NC(=O)[C@H](C)OC(=O)[C@@H](C(C)C)NC1=O [BACILLISTATIN 1]	0.87 ng/mL (≈ 0.754 nM)	> 32 µg/mL	2 µg/mL (≈ 1730 nM)	4 µg/mL (≈ 3470 nM)	2 µg/mL (≈ 1730 nM)	inactive	2.3 ng/mL (≈ 1.99 nM)	inactive	0.95 ng/mL (≈ 0.824 nM)	inactive	0.45 ng/mL (≈ 0.39 nM)	0.023 µg/mL (≈ 19.9 nM)	> 64 µg/mL	2 µg/mL (≈ 1730 nM)	1 µg/mL (≈ 867 nM)	> 64 µg/mL	inactive	inactive	1.5 ng/mL (≈ 1.3 nM)	0.61 ng/mL (≈ 0.529 nM)	MBC [18]: 1 µg/mL (≈ 867 nM); MIC [18]: < 0.5 µg/mL; Activity [19]: inactive; Activity [20]: inactive; Activity [21]: inactive; Activity [22]: inactive
CC(C)[C@@H]1NC(=O)[C@H](C)OC(=O)[C@@H](C(C)C)NC(=O)[C@@H](C(C)C)OC(=O)[C@H](C(C)C)NC(=O)[C@H](C)OC(=O)[C@@H](C(C)C)NC(=O)[C@@H](C(C)C)OC(=O)[C@H](C(C)C)NC(=O)[C@H](C)OC(=O)[C@@H](C(C)C)NC(=O)[C@@H](C(C)C)OC1=O [VALINOMYCIN]	0.8 ng/mL (≈ 0.72 nM)	–	–	–	–	–	2.5 ng/mL (≈ 2.25 nM)	–	1.9 ng/mL (≈ 1.71 nM)	–	2.7 ng/mL (≈ 2.43 nM)	0.12 µg/mL (≈ 108 nM)	–	–	–	–	–	–	3.5 ng/mL (≈ 3.15 nM)	1 ng/mL (≈ 0.9 nM)	–
